Reference: paper PMC5726935 (Nature chemical biology, 2017)

What was measured:
PBMC from RA patients = experiment: TNF-α production in PBMC from RA patients; assay type: cell-based, human
Method in brief: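 PBMC came from four RA patients (2010 ACR criteria) and one AOSD patient, isolated by density-gradient centrifugation. Cells were cultured at 3 × 10^6 cells/mL in RPMI 1640, with test compounds at 0, 10, 40, 80 μM or 0, 2.5, 10, 20, 40 μM. TNF-α was measured in cleared supernatants after 24 h.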

TLR8 [1] = experiment: RT-PCR of IL-8 and TNF-α mRNA in R848 treated HEK-Blue TLR8 cells; assay type: cell-based, human
TLR8 [2] = experiment: ELISA of R848-induced TNF-α production in differentiated THP-1 cells; assay type: cell-based, human
Method in brief: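 PMA-differentiated THP-1 (100 ng/mL PMA) seeded at 2 × 10^6 cells/well in supplemented RPMI and left 24 h at 37 °C, 5% CO2 to adhere. Medium then switched to unsupplemented RPMI. […] After 24 h, TNF-α in the culture supernatant was quantified by sandwich ELISA kit.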

TLR8 [3] = experiment: R848-induced TNF-α production in human PBMC; assay type: cell-based; settings: 1 μg/mL R848, dose-dependent
[4] = tested on: TLR1/2/6, TLR3, TLR4, TLR5, TLR7, and TLR9 HEK-Blue; experiment: TLR selectivity assay in HEK-Blue TLR-overexpressing cells; assay type: cell-based, human; settings: 1 μM compound, TLR-specific agonists
[5] = tested on: synovial cells from OA patients; experiment: Spontaneous cytokine release from synovial cells of OA patients; assay type: cell-based, human; settings: synovial membrane cultures, 24 h
Method in brief: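 OA synovial cells were isolated from synovial membrane taken at joint replacement and cultured at 1 × 10^6 cells/mL in RPMI 1640. After 24 h, test compound was added at 0, 10, 20, 40 or 80 μM, with chloroquine as positive control. After a further 24 h, TNF-α was measured in cleared supernatant, and IL-1β in cell lysate (EDTA, protease inhibitor) after PBS washes.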

[6] = tested on: synovial cells isolated from osteoarthritis (OA) patients; experiment: Cytotoxicity on synovial cells from OA patients; assay type: cell-based, human; settings: up to 100 μM
TLR7 = molecular target: T1, TLR7 (Homo sapiens, UniProt Q9NYK1); experiment: SEAP assay in HEK-Blue TLR7 cells activated by R848; assay type: cell-based; settings: concentrations up to 75 μM
T1 sequence (Q9NYK1 27-1049): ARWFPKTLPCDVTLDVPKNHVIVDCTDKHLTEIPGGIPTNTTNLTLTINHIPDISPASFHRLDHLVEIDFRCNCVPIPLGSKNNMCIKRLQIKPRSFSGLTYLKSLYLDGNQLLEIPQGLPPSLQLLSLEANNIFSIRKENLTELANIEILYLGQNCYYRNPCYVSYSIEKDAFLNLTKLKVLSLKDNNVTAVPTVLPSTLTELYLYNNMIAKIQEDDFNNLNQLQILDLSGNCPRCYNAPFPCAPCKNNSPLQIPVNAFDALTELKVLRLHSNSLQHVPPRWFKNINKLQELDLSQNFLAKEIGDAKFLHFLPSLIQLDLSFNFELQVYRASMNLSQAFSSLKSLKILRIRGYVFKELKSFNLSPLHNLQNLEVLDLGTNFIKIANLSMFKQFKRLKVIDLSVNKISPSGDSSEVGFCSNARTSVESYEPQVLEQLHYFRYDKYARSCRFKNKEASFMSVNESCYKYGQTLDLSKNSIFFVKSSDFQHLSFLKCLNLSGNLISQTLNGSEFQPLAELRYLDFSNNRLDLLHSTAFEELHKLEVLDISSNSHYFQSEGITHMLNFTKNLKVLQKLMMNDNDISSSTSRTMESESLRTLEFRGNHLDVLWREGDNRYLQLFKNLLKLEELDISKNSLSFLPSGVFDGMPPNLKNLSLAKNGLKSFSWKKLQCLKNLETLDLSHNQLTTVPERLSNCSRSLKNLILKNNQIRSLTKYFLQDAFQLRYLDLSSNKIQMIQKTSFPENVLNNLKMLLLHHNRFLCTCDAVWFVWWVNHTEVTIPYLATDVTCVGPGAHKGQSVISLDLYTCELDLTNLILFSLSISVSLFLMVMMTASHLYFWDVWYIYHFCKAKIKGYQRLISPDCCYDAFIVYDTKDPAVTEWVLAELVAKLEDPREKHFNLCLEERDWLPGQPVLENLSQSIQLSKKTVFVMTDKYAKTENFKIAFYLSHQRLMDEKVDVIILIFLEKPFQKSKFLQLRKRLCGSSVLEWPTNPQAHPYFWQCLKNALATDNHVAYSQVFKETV

HEK-Blue TLR8 cells = experiment: WST-1 cell proliferation; assay type: cell-based, human; settings: HEK-Blue TLR8 cell line

SMILES	TNF-α level (PBMC from RA patients; PBMCs from RA patients (and one AOSD patient), dose-dependent)	elevation of IL-8 mRNA level induced by R848 (TLR8 [1]; 1 μM compound)	elevation of TNF-α mRNA level induced by R848 (TLR8 [1]; 1 μM compound)	IC50 (TLR8 [2]; Homo sapiens, THP-1, 24 h, read-out: IC50, R848-induced TNF-α production) [nM]	R848-induced TNF-α secretion (TLR8 [3])	inhibition of TLRs other than TLR8 [4]	spontaneous release of IL-1β [5]	spontaneous release of TNF-α [5]	cytotoxicity [6]	TLR7 signaling (TLR7-mediated NF-κB activation) (TLR7)	cytotoxicity (HEK-Blue TLR8 cells)	inhibition of TNF-α level (PBMC from RA patients; PBMCs from RA patients, up to 80 μM)	inhibition of R848-induced IL-8 mRNA level (TLR8 [1]; 10 μM compound)	inhibition of R848-induced TNF-α mRNA level (TLR8 [1]; 10 μM compound)	inhibition of R848-induced TNF-α production (TLR8 [2]; THP-1, 10 μM compound)
Cc1cccc(-c2ccnc3c(C(N)=O)cnn23)c1 [CU-CPT8m, 7-m-Tolylpyrazolo[1,5-a]pyrimidine-3-carboxamide]	significantly suppressed	completely abolished	completely abolished	90 ± 10	reversed	did not show significant inhibition of any TLR other than TLR8	significant inhibitory effects	significant inhibitory effects	little cytotoxicity	not affected	negligible cytotoxicity	–	–	–	–
O=C(O)c1cnn2c(-c3cccc(C(F)(F)F)c3)ccnc12 [compound 6, 7-(3-(Trifluoromethyl)phenyl)pyrazolo[1,5-a]pyrimidine-3-carboxylic acid]	–	–	–	–	not by 6	–	–	–	–	–	–	did not show significant inhibition	negligible inhibition	negligible inhibition	failed to show significant inhibition
